For data set [1], the target named is T1, HSP90 (Plasmodium falciparum 3D7) (UniProt Q8IL32).
T1 sequence (whole entry): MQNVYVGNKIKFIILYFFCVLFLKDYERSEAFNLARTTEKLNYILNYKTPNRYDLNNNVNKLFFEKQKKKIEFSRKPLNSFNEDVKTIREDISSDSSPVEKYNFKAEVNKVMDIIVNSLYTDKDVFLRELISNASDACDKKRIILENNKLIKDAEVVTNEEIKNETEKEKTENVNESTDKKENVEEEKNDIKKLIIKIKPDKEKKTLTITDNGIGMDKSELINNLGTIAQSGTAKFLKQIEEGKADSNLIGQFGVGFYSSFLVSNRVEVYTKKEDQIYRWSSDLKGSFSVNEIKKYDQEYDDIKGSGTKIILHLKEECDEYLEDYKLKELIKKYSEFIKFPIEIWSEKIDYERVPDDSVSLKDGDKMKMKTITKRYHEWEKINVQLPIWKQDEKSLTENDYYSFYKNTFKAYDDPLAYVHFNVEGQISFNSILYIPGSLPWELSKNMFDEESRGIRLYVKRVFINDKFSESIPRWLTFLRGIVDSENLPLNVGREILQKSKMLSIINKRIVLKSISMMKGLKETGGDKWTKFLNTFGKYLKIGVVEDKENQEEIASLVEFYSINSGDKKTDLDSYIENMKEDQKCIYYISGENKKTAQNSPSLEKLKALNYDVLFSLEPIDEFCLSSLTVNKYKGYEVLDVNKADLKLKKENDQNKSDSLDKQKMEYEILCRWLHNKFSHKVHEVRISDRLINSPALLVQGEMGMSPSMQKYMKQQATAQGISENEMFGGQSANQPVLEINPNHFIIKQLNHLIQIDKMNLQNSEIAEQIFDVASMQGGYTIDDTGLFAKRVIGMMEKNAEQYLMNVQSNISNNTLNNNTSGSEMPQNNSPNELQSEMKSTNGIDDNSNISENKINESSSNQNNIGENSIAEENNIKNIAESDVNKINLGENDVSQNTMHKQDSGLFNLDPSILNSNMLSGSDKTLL
The experiment in a line: Binding affinity to Plasmodium falciparum HSP90 nucleotide binding domain at 0.5 mM by SYPRO orange dye based DSF analysis. The essentials:
(§1)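 Recombinant P. falciparum Hsp90 or GRP94 nucleotide-binding domain (0.05–0.2 mg/mL, optimized per protein) in 25 mM HEPES pH 7.5, 250 mM NaCl. Compound final concentration was 0.5 mM, with SYPRO Orange at 1:1000. Samples were heated from 18 to 90 °C at 1 °C/min. Tm was taken as the Boltzmann-fit inflection point. ΔTm = Tm with ligand minus Tm without, and shifts beyond ±1 °C were counted significant.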
For orientation: In DSF a fluorescence change marks the thermal transition of the protein.

In data set [2] the test system is Plasmodium falciparum. Briefly: Binding affinity to Plasmodium falciparum GRP94 nucleotide binding domain at 0.5 mM by SYPRO orange dye based DSF analysis. The procedure, abridged:
as §1

The test system of data set [3] is Plasmodium falciparum. The experiment in a line: Antiplasmodial activity against multidrug-resistant Plasmodium falciparum FCR-3 by [3H]-hypoxanthine incorporation assay. The class given is functional, organism-based, FCR-3/Gambia. The essentials: (§2)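 Blood-stage P. falciparum 3D7 and FCR-3 were tested by a modified [3H]-hypoxanthine incorporation assay. Chloroquine was the reference in all runs.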

For data set [4], the system named is Plasmodium falciparum. The experiment in a line: Antiplasmodial activity against chloroquine-sensitive Plasmodium falciparum 3D7 by [3H]-hypoxanthine incorporation assay. It counts as functional, organism-based. The procedure, abridged: as §2
Data set [5] can be described thus: Cytotoxicity against human HepG2A16 cells by MTT assay. The class given is cell-based. The essentials: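 MTT viability assay on HepG2-A16 cells, giving CC50 values.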
The nature of data set [6]: Selectivity index, ratio of CC50 for human HepG2A16 cells by MTT assay to IC50 for multidrug-resistant Plasmodium falciparum FCR-3. It counts as toxicity. Conditions: for selectivity ratio: HepG2A16 cells, read-out: Ratio CC50/IC50. The essentials:
(§3)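 HepG2-A16 human hepatoma cells were tested by MTT viability assay to give CC50. Blood-stage activity was measured against the multidrug-resistant P. falciparum FCR-3 strain by [3H]-hypoxanthine incorporation to give IC50. SI = CC50 HepG2 / FCR-3 IC50.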
In general terms: Tetrazolium dyes change colour on reduction, which living cells bring about.

A short description of data set [7]: Cytotoxicity against human HepG2A16 cells. The class given is cell-based.
Data set [8] is described as follows: Selectivity index, ratio of CC50 for human HepG2A16 cells to IC50 for multidrug-resistant Plasmodium falciparum FCR-3. It counts as toxicity. The procedure, abridged: as §3
Data set [9] can be described thus: Solubility of the compound in DSPC:cholesterol:DSPE-PEG2000-Mal:DOPE-Rho lipid mixture at 250 uM. It counts as physicochemical. The essentials:
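Compound added at 250 µM drug to the initial liposome lipid mixture (10 mM total lipid); precipitation and UV-visible absorbance above 300 nm assessed after encapsulation, removal of unencapsulated material and extraction with 1% w/v SDS in RPMI-A.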

A further data set relates to Plasmodium berghei. Briefly: Antiplasmodial activity against Plasmodium berghei ANKA infected in mouse assessed as inhibition of parasitemia at 50 mg/kg/day, po for 4 consecutive days starting from 2 hrs post infection by MSF assay relative to control. It counts as functional. The essentials:
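Swiss male mice (20 ± 2 g) infected ip with 10^7 P. berghei ANKA parasitized cells (day 0). Five per group dosed orally 2 h after infection and daily on days 0–3. Test compounds at 50 mg/kg/day in water:DMSO; chloroquine diphosphate at 3 mg/kg/day; vehicle controls. Parasitemia measured on day 4 by MSF assay; survival checked daily.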

For data set [10], the target named is T1, HSP90 (Plasmodium falciparum 3D7). The experiment in a line: Binding affinity to Plasmodium falciparum HSP90 nucleotide binding domain by SPR analysis. The essentials:
(§4)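 Purified PfHsp90 and PfGRP94 nucleotide-binding domains were amine-coupled to a CM5 chip (3000 and 7000 RU, respectively), with a blank reference surface. Seven compound concentrations (0.4 nM–1 mM) were injected in triplicate at 30 µL/min, 25 °C, in random order. Running buffer: 10 mM HEPES pH 7.4, 150 mM NaCl, 0.005% P20, 1% DMSO, 2 mM MgCl2. Kd came from double-referenced sensorgrams.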
On the technique in general: SPR reads the build-up and loss of mass on a sensor chip optically.

Data set [11] relates to Plasmodium falciparum. The experiment in a line: Binding affinity to Plasmodium falciparum GRP94 nucleotide binding domain by SPR analysis. The procedure, abridged:
as §4

Where [12] appears, read: Plasmodium falciparum, FCR-3/Gambia, 3 h.

pIC50: −log10 of the molar value. Active and inactive are the calls of the source. No cut-off for these calls is given here.

For orientation: pIC50 means the IC50 on a negative log10 scale, so that one unit is a factor of ten. By CC50 is commonly meant the concentration at which the toxic effect on the cells reaches its halfway point. A high value points to better tolerance by the cells.

Turning to `Nc1ncnc2c1ncn2[C@@H]1O[C@H](COP(=O)(O)OP(=O)(O)OP(=O)(O)O)[C@@H](O)[C@H]1O`, the result (in data set [1]; in the data set on Plasmodium falciparum [2]) was Active.

`Nc1ncnc2c1ncn2[C@@H]1O[C@H](COP(=O)(O)OP(=O)(O)O)[C@@H](O)[C@H]1O`: the result (in data set [1]; in the data set on Plasmodium falciparum [2]) was Active.

On to `O=[N+]([O-])c1ccc(N2CCC(NCCC(O)c3ccc(F)c4ccccc34)CC2)c(C(F)(F)F)c1` (single isomer, unassigned; (+)), for which the pIC50 with Plasmodium falciparum [3] was 6.72; with Plasmodium falciparum [4] it was 6.32. Also, the results for the CC50 in [5] and in data set [7] were 38.3 µM and 37.6 µM, respectively. Moreover, the results for the “Ratio CC50/IC50” value in [6] and in data set [8] were 201 and 420, respectively.

Regarding `N#Cc1ccc(N2CCC(NCCC(O)c3ccc(F)c4ccccc34)CC2)c(C(F)(F)F)c1` (single isomer, unassigned; (+)), the pIC50 in the data set on Plasmodium falciparum [3] is 6.19; in the data set on Plasmodium falciparum [4] it was 5.24. Further, the CC50 came out at 18.8 µM in data set [5] and 79.9 µM in data set [7]. Also, the “Ratio CC50/IC50” value in [6] came out at 29; in data set [8], 58.

In the case of `OC(CCN1CCN(c2ccccc2C(F)(F)F)CC1)c1ccc(F)c2ccccc12` (single isomer, unassigned; (-)), the pIC50 with Plasmodium falciparum [3] was 6.70; in the data set with Plasmodium falciparum [4] it was 6.06. The results for the CC50 in data set [5] and in data set [7] were 18.2 µM and 61.5 µM, respectively. The “Ratio CC50/IC50” value in [6] was 91; in data set [8], 308.

In the case of `OC(CCN1CCN(c2ccccc2C(F)(F)F)CC1)c1ccc(F)c2ccccc12` (single isomer, unassigned; (+)), the pIC50 in the data set on Plasmodium falciparum [3] was 6.68; in the data set with Plasmodium falciparum [4] it was 6.27. Further, the CC50 in data set [5] was 10.8 µM; in data set [7] (HepG2A16 cells), 36.1 µM. The “Ratio CC50/IC50” value in data set [6] is recorded as 51. The selectivity ratio in [8] (HepG2A16 cells, read-out: Ratio CC50/IC50) amounted to 172.

Take `OC(CCN1CCN(C(c2ccccc2)c2ccccc2)CC1)c1ccc2c(c1)OCO2` (stereo not drawn): the pIC50 in the data set on Plasmodium falciparum [3] (setting [12]) is 5.84; with Plasmodium falciparum [4] (Plasmodium falciparum, 3D7), 5.78. This compound also registered a CC50 in [5] (HepG2A16 cells) of 36.1 µM. In data set [6], the selectivity ratio was found to be 25. Also, the solubility entry in [9] is “Insoluble”.

As for `OC(CCN1CCN(c2ccccc2C(F)(F)F)CC1)c1ccc(F)c2ccccc12` (stereo in doubt; 55), the inhibition result in the data set on Plasmodium berghei was “inactive”. Also, the result (in data set [1]; with Plasmodium falciparum [2]; in data set [10]; in the data set on Plasmodium falciparum [11]) was inactive.

`N#Cc1ccc(N2CCC(NCCC(O)c3ccc(F)c4ccccc34)CC2)c(C(F)(F)F)c1` (stereo in doubt; (-)-72): the pIC50 with Plasmodium falciparum [3] is 6.41; with Plasmodium falciparum [4] it was 6.55. Further, the CC50 in data set [5] amounted to 11 µM; in data set [7], 27.8 µM. Further, the “Ratio CC50/IC50” value in data set [6] is 28; in data set [8], 11.

For `O=[N+]([O-])c1ccc(N2CCC(NCCC(O)c3ccc(F)c4ccccc34)CC2)c(C(F)(F)F)c1` (single isomer, unassigned; (-)), the pIC50 in the data set with Plasmodium falciparum [3] was 6.06; in the data set on Plasmodium falciparum [4] it was 5.75. The CC50 in data set [5] is 20 µM; in data set [7] it was 4.13 µM. For the same compound, the “Ratio CC50/IC50” value in data set [6] is listed as 23; in data set [8] it was 32.

In the case of `N#Cc1ccc(N2CCC(NCCC(O)c3ccc(F)c4ccccc34)CC2)c(C(F)(F)F)c1` (stereo in doubt; 72), the outcome (in data set [1]; in the data set on Plasmodium falciparum [2]; in data set [10]; in the data set on Plasmodium falciparum [11]) was inactive.

For the compound `O=[N+]([O-])c1ccc(N2CCC(NCCC(O)c3ccc(F)c4ccccc34)CC2)c(C(F)(F)F)c1` (stereo in doubt; 8), the result (in data set [1]; in the data set with Plasmodium falciparum [2]; in data set [10]; with Plasmodium falciparum [11]) was inactive.

Consider `COc1ccccc1N1CCN(CCC(O)c2ccc(F)cc2)CC1` (single isomer, unassigned; (-)), for which the values for the pIC50 with Plasmodium falciparum [3] and in the data set with Plasmodium falciparum [4] were 6.18 and 5.91, respectively. The compound also registered a CC50 in data set [5] of 14.3 µM. The “Ratio CC50/IC50” value is reported as 22 in data set [6] and above 219.9 in data set [8].

Turning to `COc1ccccc1N1CCN(CCC(O)c2ccc(F)cc2)CC1` (stereo in doubt; 66), the result (in data set [1]; with Plasmodium falciparum [2]; in [10]; in the data set with Plasmodium falciparum [11]) was inactive.

With `COC(=O)c1ccc(C(O)CCN2CCN(C(c3ccccc3)c3ccccc3)CC2)cc1` (stereo not drawn), the pIC50 is 5.84 in the data set with Plasmodium falciparum [3] (setting [12]) and 5.77 in the data set with Plasmodium falciparum [4] (Plasmodium falciparum, 3D7). For the same compound, the midpoint of cytotoxicity in [5] (HepG2A16 cells), the CC50, lay at 84 µM. Further, the selectivity ratio in [6] was 58. Also, the solubility result in [9] was “Insoluble”.

Regarding `COc1ccccc1N1CCN(CCC(O)c2ccc(F)cc2)CC1` (single isomer, unassigned; (+)), the figures for the pIC50 in the data set on Plasmodium falciparum [3] and in the data set with Plasmodium falciparum [4] were 4.91 and 4.54, respectively. In addition, the results for the CC50 in data set [5] and in [7] (HepG2A16 cells) were 96 µM and above 145 µM, respectively. Besides, the figures for the “Ratio CC50/IC50” value in [6] and in [8] were 8 and above 11.8, respectively.
